Measurements published in ChEMBL document CHEMBL4130408, “Photoactivation provides a mechanistic explanation for pan-assay interference behaviour of 2-aminopyrroles in lipoxygenase inhibition” (Eur J Med Chem, 2017).
Activity calls are given as the source filed them. The rule behind the calls is not given here.

What was measured:
[1] = biological target: T1, Polyunsaturated fatty acid lipoxygenase ALOX15 (Homo sapiens) (UniProt P16050); assay: Inhibition of recombinant human 15-LOX-1 expressed in Escherichia coli BL21(DE3) assessed as residual activity at 10 uM preincubated in darkness followed by measuring UV absorbance of 13(S)-HpODE at 234 nm over 16 mins
T1 sequence (whole entry): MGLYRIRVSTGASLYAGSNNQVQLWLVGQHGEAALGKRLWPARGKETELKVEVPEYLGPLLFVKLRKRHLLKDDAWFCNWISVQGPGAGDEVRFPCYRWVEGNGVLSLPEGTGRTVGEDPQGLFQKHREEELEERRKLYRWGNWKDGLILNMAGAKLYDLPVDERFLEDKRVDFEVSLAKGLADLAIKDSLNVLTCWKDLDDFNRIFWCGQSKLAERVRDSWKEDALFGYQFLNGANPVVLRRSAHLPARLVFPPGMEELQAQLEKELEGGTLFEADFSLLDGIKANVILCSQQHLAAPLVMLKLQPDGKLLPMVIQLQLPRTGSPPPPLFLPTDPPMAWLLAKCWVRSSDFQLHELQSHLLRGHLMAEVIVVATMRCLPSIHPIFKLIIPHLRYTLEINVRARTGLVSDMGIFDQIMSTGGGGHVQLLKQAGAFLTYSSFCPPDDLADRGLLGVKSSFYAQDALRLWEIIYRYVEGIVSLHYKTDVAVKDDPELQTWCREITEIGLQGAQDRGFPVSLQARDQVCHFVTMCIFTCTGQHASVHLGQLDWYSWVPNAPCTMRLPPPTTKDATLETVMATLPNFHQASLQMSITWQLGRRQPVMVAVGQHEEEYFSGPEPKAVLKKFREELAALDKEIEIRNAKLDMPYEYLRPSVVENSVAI
Method in brief: (§1)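 Light-sensitivity test: h-15-LOX-1 preincubated with inhibitor for 2, 5 and 10 min under daylight, 365 nm UV irradiation or darkness, in triplicate. Linoleic acid conversion to 13(S)-HpODE then followed at 234 nm over 16 min, relative to a no-inhibitor positive control. Buffer 25 mM HEPES pH 7.4. Experiments repeated at least twice.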

[2] = biological target: T1, Polyunsaturated fatty acid lipoxygenase ALOX15 (Homo sapiens); assay: Inhibition of recombinant human 15-LOX-1 expressed in Escherichia coli BL21(DE3) at 10 uM preincubated with UV light at 365 nm followed by measuring UV absorbance of 13(S)-HpODE at 234 nm over 16 mins; conditions: TDE = time-dependent effect; method in brief: as §1
[3] = tested on: HCC-1.2; assay: Photocytotoxicity against human HCC1.2 cells assessed as decrease in cell viability at 1 to 10 uM preincubated with day light for 10 mins measured after 48 hrs by neutral red assay; assay type: functional, cell-based
[4] = tested on: HCC-1.2; assay: Photocytotoxicity against human HCC1.2 cells assessed as decrease in cell viability at 1 to 10 uM preincubated with UV light at 365 nm for 10 mins measured after 48 hrs by neutral red assay; assay type: functional, cell-based
[5] = biological target: T1, Polyunsaturated fatty acid lipoxygenase ALOX15 (Homo sapiens); assay: Inhibition of recombinant human 15-LOX-1 expressed in Escherichia coli BL21(DE3) at 10 uM preincubated in light followed by measuring UV absorbance of 13(S)-HpODE at 234 nm over 16 mins; conditions: TDE = time-dependent effect; method in brief: as §1
[6] = biological target: T2, Polyunsaturated fatty acid lipoxygenase ALOX15 (Homo sapiens, UniProt P16050); assay: Inhibition of recombinant human 15-LOX-1 expressed in Escherichia coli BL21(DE3) using linoleic acid as substrate preincubated for 10 mins followed by substrate addition
T2 sequence (P16050 whole entry): T1 sequence (whole entry)

[7] = biological target: T1, Polyunsaturated fatty acid lipoxygenase ALOX15 (Homo sapiens); assay: Inhibition of recombinant human 15-LOX-1 expressed in Escherichia coli BL21(DE3) at 10 uM preincubated with UV light at 254 nm for 2 to 10 mins followed by measuring UV absorbance of 13(S)-HpODE at 234 nm over 16 mins
Method in brief: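 254 nm UV irradiation used as a control during preincubation of h-15-LOX-1 with inhibitor. Activity was then read as 13(S)-HpODE absorbance at 234 nm over 16 min, against a no-inhibitor control. Assay buffer 25 mM HEPES pH 7.4.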

[8] = tested on: HCC-1.2; assay: Photocytotoxicity against human HCC1.2 cells assessed as growth inhibition at 1 to 10 uM after day light irradiation for 10 mins; assay type: functional, cell-based
[9] = tested on: HCC-1.2; assay: Cytotoxicity against human HCC1.2 cells assessed as growth inhibition after 48 hrs by neutral red assay; assay type: functional
Method in brief: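 HCC-1.2 hepatocarcinoma cells grown in RPMI1640 with 10% heat-inactivated FCS at 37 °C, 5% CO2. 2 × 10^5 cells/well seeded and grown 48 h. Viable cells quantified by neutral red (50 μg/mL) uptake from serum-free medium over 2 h. Dye dissolved in 1% acetic acid/70% ethanol, read as absorbance 560 minus 620 nm. Triplicate wells; three to five independent experiments; LD50 reported.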

With `Nc1[nH]c(C(=O)c2ccccc2)c(-c2ccc(Cl)cc2Cl)c1C(=O)c1cccc(Cl)c1` as the compound, how does the Activity [1] read?
Its Activity is 80%.

What about the inhibition [2] of the same compound?
Its inhibition is “Tde”.

What about the Activity [3] of the same compound?
Its Activity is “Active”.

What about the Activity [4] of the same compound?
The Activity was “Active”.

What about the inhibition [5] of the same compound?
The inhibition was “Tde”.

What about the IC50 [6] of the same compound?
Its IC50 is 6.9 µM.

And the inhibition [7]?
The inhibition was “inactive”.

What about the Activity [8] of the same compound?
The Activity was “Active”.

And the Activity [9]?
The Activity was “Dose-dependent effect”.

What about the CC50 ([9]; HCC-1.2, 48 h, read-out: LD50 (the source's name)) of the same compound?
The CC50 was 0.69 µM.
